In ChEMBL document CHEMBL1135407, “Structure-based design of a parallel synthetic array directed toward the discovery of irreversible inhibitors of human rhinovirus 3C protease” (J Med Chem, 2002):

Columns and labels:
[1] = biological target: T1, Human rhinovirus A protease (Human rhinovirus sp., UniProt Q4U254); assay: 50% effective concentration required to inhibit Human Rhinovirus 10 Protease 3C
T1 sequence (Q4U254 whole entry): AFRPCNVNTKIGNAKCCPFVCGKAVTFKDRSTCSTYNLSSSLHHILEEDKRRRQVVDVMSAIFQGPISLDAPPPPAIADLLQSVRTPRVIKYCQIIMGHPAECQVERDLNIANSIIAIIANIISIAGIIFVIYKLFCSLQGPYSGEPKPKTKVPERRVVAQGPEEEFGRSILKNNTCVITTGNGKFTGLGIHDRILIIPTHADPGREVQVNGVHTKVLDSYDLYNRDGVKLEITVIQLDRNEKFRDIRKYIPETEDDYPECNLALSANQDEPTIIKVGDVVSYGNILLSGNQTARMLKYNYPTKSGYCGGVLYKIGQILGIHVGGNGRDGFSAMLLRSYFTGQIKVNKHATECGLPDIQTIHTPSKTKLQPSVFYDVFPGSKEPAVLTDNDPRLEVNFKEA

[2] = biological target: T1, Human rhinovirus A protease; assay: Inhibition of Human Rhinovirus 14 (HRV14) Protease 3C
HeLa = assay: 50% cytotoxic concentration required to inhibit HRV-14 infected H1HeLa cells; format: functional; conditions: Homo sapiens
[3] = biological target: T2, Human rhinovirus A protease (Human rhinovirus sp.) (UniProt Q4U254); assay: Ability to inactivate Human Rhinovirus 2 Protease 3C
T2 sequence (whole entry): T1 sequence (Q4U254 whole entry)

[4] = biological target: T2, Human rhinovirus A protease (Human rhinovirus sp.); assay: Rate of inactivation of Human Rhinovirus 14 (HRV14) Protease 3C
Summary of the method: (§1)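 Irreversible (Michael acceptor) inactivation of HRV-14 3C protease, reported as a second-order rate of inactivation in M^-1 sec^-1.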

[5] = biological target: T1, Human rhinovirus A protease; assay: 50% effective concentration required to inhibit Human Rhinovirus 2 Protease 3C
[6] = biological target: T2, Human rhinovirus A protease (Human rhinovirus sp.); assay: Ability to inactivate Human Rhinovirus 16 Protease 3C
[7] = biological target: T1, Human rhinovirus A protease; assay: 50% effective concentration required to inhibit Human Rhinovirus 1A Protease 3C
[8] = biological target: T2, Human rhinovirus A protease (Human rhinovirus sp.); assay: Evaluated for the rate of inactivation of Human Rhinovirus 14 (HRV14) Protease 3C; summary of the method: as §1
[9] = biological target: T2, Human rhinovirus A protease (Human rhinovirus sp.); assay: Ability to inactivate Human Rhinovirus 89 Protease 3C
[10] = biological target: T1, Human rhinovirus A protease; assay: 50% effective concentration required to inhibit Human Rhinovirus 16 Protease 3C
[11] = biological target: T1, Human rhinovirus A protease; assay: 50% effective concentration required to inhibit Human Rhinovirus 89 Protease 3C

Row | Compound | EC50 [2] [µM] | CC50 (HeLa) [µM] | K obs / 1 [4] [M⁻¹ s⁻¹] | further results
1 | CCOC(=O)/C=C/[C@H](C[C@@H]1CCNC1=O)NC(=O)C1=Cc2cc(Br)ccc2OC1 | 0.18 | > 100 | 25000 | EC50 [1]: 0.55 µM; K obs / 1 [3]: 372 M⁻¹ s⁻¹
2 | CCOC(=O)/C=C/[C@H](C[C@@H]1CCNC1=O)NC(=O)c1ccc2ccccc2c1 | 0.15 | > 100 | 1090 | EC50 [5]: 1.4 µM; K obs / 1 [3]: 110 M⁻¹ s⁻¹
3 | CCOC(=O)/C=C/[C@H](C[C@@H]1CCNC1=O)NC(=O)c1cc(-c2ccccc2)oc1C | 1.94 | > 100 | 4740 | –
4 | CCOC(=O)/C=C/[C@H](C[C@@H]1CCNC1=O)NC(=O)C1=Cc2cc(Cl)ccc2OC1 | 0.16 | > 100 | 19700 | EC50 [5]: 0.65 µM; EC50 [1]: 0.46 µM; K obs / 1 [6]: 2200 M⁻¹ s⁻¹; EC50 [7]: 5.1 µM; K obs / 1 [3]: 385 M⁻¹ s⁻¹
5 | CCOC(=O)/C=C/[C@H](C[C@@H]1CCNC1=O)NC(=O)/C=C/c1ccc(C)c(Br)c1 | 1.29 | > 10 | 4080 | –
6 | CCOC(=O)/C=C/[C@H](C[C@@H]1CCNC1=O)NC(=O)C1=Cc2ccccc2OC1 | 1.19 | > 100 | 886 | –
7 | CCOC(=O)/C=C/[C@H](C[C@@H]1CCNC1=O)NC(=O)/C=C/c1cc(Br)ccc1Br | – | – | 6850 | –
8 | CCOC(=O)/C=C/[C@H](C[C@@H]1CCNC1=O)NC(=O)/C=C/c1cc2c(cc1Br)OCO2 | 0.49 | > 100 | 14400 | –
9 | CCOC(=O)/C=C/[C@H](C[C@@H]1CCNC1=O)NC(=O)c1ccc2cc(C)ccc2c1 | 0.88 | > 100 | 5000 | –
10 | CCOC(=O)/C=C/[C@H](C[C@@H]1CCNC1=O)NC(=O)c1ccc2ccc(Br)cc2c1 | 0.18 | > 50 | 31400 | –
11 | CCOC(=O)/C=C/[C@H](C[C@@H]1CCNC1=O)NC(=O)/C=C/c1cccc(Br)c1 | 1.4 | > 10 | – | K obs / 1 [8]: 2560 M⁻¹ s⁻¹
12 | CCOC(=O)/C=C/[C@H](C[C@@H]1CCNC1=O)NC(=O)/C=C/c1ccc(F)c(Br)c1 | 0.63 | > 100 | 2860 | –
13 | CCOC(=O)/C=C/[C@H](CCC(N)=O)NC(=O)C(Cc1ccccc1)NC(=O)[C@H](CC(C)C)NC(=O)OCc1ccccc1 (stereo partly specified) | 0.54 | > 100 | 25000 | EC50 [5]: 1.6 µM; EC50 [1]: 0.6 µM; K obs / 1 [6]: 6530 M⁻¹ s⁻¹; K obs / 1 [9]: 3440 M⁻¹ s⁻¹; K obs / 1 [3]: 2000 M⁻¹ s⁻¹; EC50 [10]: 2.3 µM; EC50 [11]: 6.3 µM
14 | CCOC(=O)/C=C/[C@H](C[C@@H]1CCNC1=O)NC(=O)/C=C/c1ccc2c(c1)OCO2 | 1.81 | > 10 | 1960 | –
